Data reported in ChEMBL document CHEMBL1212857, “Syntheses and pharmacological characterization of novel thiazole derivatives as potential mGluR5 PET ligands” (Bioorg Med Chem, 2010).
One block for each compound: values may come before it.

Experiments:
[1] = target: Metabotropic glutamate receptor 5 (Rattus norvegicus, UniProt P31424); test: Displacement of [3H]M-MPEP from mGluR5 in Sprague-Dawley rat brain membranes (cerebellum removed) after 45 mins by liquid scintillation counting
Plasma [2] = test: Metabolic stability in rat plasma after 120 mins by UPLC analysis; assay type: ADME, cell-free; conditions: 2 h
Method in brief: (§1)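 [18F] tracer in ethanol added to human or rat plasma and incubated at 37 °C for 120 min. Aliquots taken at 0, 30, 60, 90 and 120 min into ice-cold acetonitrile, centrifuged (5000g, 4 °C, 10 min), and supernatant analysed by radio-UPLC.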

Plasma [3] = test: Metabolic stability in human plasma after 120 mins by UPLC analysis; assay type: ADME, cell-free; conditions: 2 h
Method in brief: as §1

[4] = Metabolic stability in rat liver microsomes assessed as compound remaining after 60 mins by UPLC analysis; assay type: ADME, Microsome; conditions: read-out: Stability
Method in brief: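 Pooled rat liver microsomes (0.52 mg/mL protein). Tracer (20–50 nM) preincubated 5 min with 10 mM NADPH in 0.1 M phosphate pH 7.4 at 37 °C before microsomes were added; testosterone served as positive control and boiled microsomes as negative control. Reactions quenched with ice-cold acetonitrile at 0, 15, 30 and 60 min, centrifuged, and supernatant run by UPLC.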

Brain = test: Drug uptake in Sprague-Dawley rat brain slices at 0.5 to 5 nM after 45 mins by autoradiography in presence of 500 nM of ABP688; assay type: ADME, tissue-based; conditions: 0.75 h, 0.005 µM
Method in brief: (§2)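 Frozen rat brain slices thawed 30 min at rt, preincubated 10 min at 4 °C in HEPES–BSA buffer pH 7.4, then covered with 0.5 or 5 nM [18F] tracer for 45 min at rt in a humid chamber. Blocking was by co-incubation with excess unlabeled ABP688. Washes were 3×3 min in HEPES buffer and 2×5 s in water at 4 °C, followed by 40 min drying and 7 min phosphor-plate exposure.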

[5] = Lipophilicity, log D of the compound at pH 7.4 by shake flask method; assay type: physicochemical; conditions: buffer
Method in brief: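 Shake-flask log D (n = 5): [18F] tracer (80 kBq) added to 0.5 mL 1-octanol and 0.5 mL phosphate buffer pH 7.4, each pre-saturated with the other. Mixed 15 min, centrifuged at 5000g for 5 min, and radioactivity in each phase gamma-counted.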

Cortex = test: Drug uptake in Sprague-Dawley rat cortex at 0.5 to 5 nM after 45 mins by autoradiography; assay type: ADME, tissue-based; conditions: 0.75 h, 0.005 µM
Method in brief: as §2

Hippocampus = test: Drug uptake in Sprague-Dawley rat hippocampus at 0.5 to 5 nM after 45 mins by autoradiography; assay type: ADME, tissue-based; conditions: 0.75 h, 0.005 µM
Method in brief: as §2

Striatum = test: Drug uptake in Sprague-Dawley rat striatum at 0.5 to 5 nM after 45 mins by autoradiography; assay type: ADME, tissue-based; conditions: 0.75 h, 0.005 µM
Method in brief: as §2

Metabotropic glutamate receptor 5, sequence (P31424 whole entry): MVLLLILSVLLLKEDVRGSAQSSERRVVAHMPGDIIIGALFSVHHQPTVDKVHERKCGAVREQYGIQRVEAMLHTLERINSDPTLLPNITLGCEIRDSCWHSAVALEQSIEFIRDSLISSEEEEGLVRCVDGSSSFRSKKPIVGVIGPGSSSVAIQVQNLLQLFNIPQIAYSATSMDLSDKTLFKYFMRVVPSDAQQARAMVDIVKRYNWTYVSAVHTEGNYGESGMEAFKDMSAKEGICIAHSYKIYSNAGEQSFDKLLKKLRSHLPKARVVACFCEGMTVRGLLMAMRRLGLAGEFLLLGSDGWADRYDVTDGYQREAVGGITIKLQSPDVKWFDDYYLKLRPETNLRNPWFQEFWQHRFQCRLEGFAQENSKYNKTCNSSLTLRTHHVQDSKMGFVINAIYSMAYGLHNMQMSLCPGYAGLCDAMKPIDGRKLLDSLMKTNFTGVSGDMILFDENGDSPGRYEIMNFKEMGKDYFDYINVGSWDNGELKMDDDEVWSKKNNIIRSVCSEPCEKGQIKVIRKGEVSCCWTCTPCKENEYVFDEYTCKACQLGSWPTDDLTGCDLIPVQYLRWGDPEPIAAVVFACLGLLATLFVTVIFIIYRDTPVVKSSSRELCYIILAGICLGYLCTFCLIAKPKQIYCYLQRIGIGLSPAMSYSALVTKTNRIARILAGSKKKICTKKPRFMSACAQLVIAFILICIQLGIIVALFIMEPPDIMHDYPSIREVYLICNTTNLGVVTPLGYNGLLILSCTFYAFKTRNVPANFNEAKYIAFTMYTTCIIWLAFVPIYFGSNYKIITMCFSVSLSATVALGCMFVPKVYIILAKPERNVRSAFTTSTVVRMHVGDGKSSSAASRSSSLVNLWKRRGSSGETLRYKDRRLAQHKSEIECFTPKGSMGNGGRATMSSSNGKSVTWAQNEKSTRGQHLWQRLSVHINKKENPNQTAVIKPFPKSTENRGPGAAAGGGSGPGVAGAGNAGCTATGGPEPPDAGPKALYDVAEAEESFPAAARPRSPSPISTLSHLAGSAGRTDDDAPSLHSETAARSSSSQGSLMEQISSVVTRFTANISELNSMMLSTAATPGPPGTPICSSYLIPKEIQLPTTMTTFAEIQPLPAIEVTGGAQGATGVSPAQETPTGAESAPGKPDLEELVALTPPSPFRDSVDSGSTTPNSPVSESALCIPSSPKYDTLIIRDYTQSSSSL

Ki [1]: 20.3 nM
Compound: CO/N=C1/C=C(C#Cc2nccs2)CCC1

Stability (Plasma [2]): Stable | Stability (Plasma [3]): Stable | remaining at 1 h [4]: 93% | Drug uptake (Brain): Not Active | logD [5]: 1.6 | Drug uptake (Cortex): Active | Drug uptake (Hippocampus): Active | Drug uptake (Striatum): Active
Compound: CO/N=C1/C=C(C#Cc2csc(C[18F])n2)CCC1

Ki [1]: 21.9 nM
Compound: Cc1nc(C#CC2=C/C(=N/OCCOCCF)CCC2)cs1

Ki [1]: 36 nM
Compound: FCCOCCO/N=C1/C=C(C#Cc2cscn2)CCC1

Ki [1]: 5.5 nM
Compound: CO/N=C1/C=C(C#Cc2csc(CF)n2)CCC1
